According to ChEMBL document CHEMBL5154701, “Thieno[2,3-d]pyrimidine-2,4(1H,3H)-dione Derivative Inhibits d-Dopachrome Tautomerase Activity and Suppresses the Proliferation of Non-Small Cell Lung Cancer Cells” (J Med Chem, 2022):
In brackets after ≈: the same amount, converted by molar mass. One block for each compound: values may come before it. Activity calls are given as the source filed them. The calls are words filed in the database; no cut-off is given here.

Key:
[1] = Inhibition of human recombinant MIF2 tautomerase activity expressed in bacterial expression system assessed as PP conversion incubated for 10 mins by tautomerase assay
[2] = Solubility of the compound; type: physicochemical
[3] = Inhibition of human MIF2 tautomerase activity expressed in Escherichia coli by anion-exchange chromatography
Homo sapiens [4] = organism: Homo sapiens; test: Substrate activity at MIF2 tautomerase (unknown origin) assessed as rate constant Kcat
Method in brief: (§1)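 Keto-enol tautomerization kinetics with phenylpyruvate, 4-chloro-, 4-hydroxy- and 4-methoxyphenylpyruvate as substrates. Initial conversion velocities taken from the linear first 3 min of UV absorbance increase. Kcat, Km and Kcat/Km derived from these rates.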

Homo sapiens [5] = organism: Homo sapiens; test: Substrate activity at MIF2 tautomerase (unknown origin) assessed as rate constant Km; method in brief: as §1
Homo sapiens [6] = organism: Homo sapiens; test: Substrate activity at MIF2 tautomerase (unknown origin) assessed as ratio of Kcat to Km; method in brief: as §1
[7] = Inhibition of MIF2 (unknown origin); parameters: species or system Homo sapiens
A549 [8] = test: Inhibition of MIF2 related signalling pathway assessed as inhibition of MIF2 induced ERK phosphorylation in human A549 cells in presence of recombinant MIF2 incubated for 15 min by Western blot analysis; type: cell-based; conditions: dose 0.1-10 µM, DDE = dose-dependent effect
Method in brief: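 A549 (3 × 10^5/well) grown overnight in RPMI with 0.5% FBS. Stimulated 15 min with recombinant MIF2 (100 ng/mL, serum-free), alone or preincubated with compound. Lysed in RIPA with phosphatase/protease inhibitors, and 20 μg protein blotted for pERK, ERK and GAPDH. pERK:ERK densitometry normalized to control; n = 2.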

A549 [9] = test: Induction of cell cycle arrest in human A549 cells assessed as accumulation of cells in G0/G1 phase for 2 days by flow cytometry analysis; type: functional, cell-based; conditions: dose 5-10 µM, time 2.0 day, DDE = dose-dependent effect
Method in brief: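 A549 seeded at 1 × 10^5 per well and treated next day with compound or vehicle for 48 h. Cells trypsinized, then stained with 20 μg/mL propidium iodide plus 0.1% Triton X-100 for 15 min at room temperature. 30 000 cells acquired by flow cytometry and G0/G1, S and G2/M fractions gated. n = 3, mean ± SD.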

Homo sapiens [10] = organism: Homo sapiens; test: Stabilization of human recombinant MIF2 expressed in bacterial expression system assessed as apparent melting temperature by fluorescence based thermal shift assay; conditions: DDE = dose-dependent effect
Method in brief: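 Recombinant MIF2 expressed from pET20b(+) in E. coli BL21(DE3) and purified by Q sepharose, phenyl sepharose and size exclusion (trimer), in 20 mM sodium phosphate pH 8.0. Fluorescence-based thermal shift read-out: apparent melting temperature with compound versus DMSO control, with ΔTm as the difference.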

A549 [11] = test: Antiproliferative against human A549 cells assessed as inhibition of cell viability measured after 72 hrs by fluorescence based assay; type: functional
Method in brief: (§2)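 Cells in RPMI-1640 with 10% FBS, 37 °C, 5% CO2, seeded at 1000 cells/well and cultured overnight. Treated with compound (0.25–10 μM) for 72 h. Relative cell number from DNA content by CyQUANT Direct, with 60 min detection reagent and fluorescence read at 485/535 nm. Normalized to DMSO control. Mean ± SD of three experiments.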

NCI-H1650 [12] = test: Antiproliferative against human NCI-H1650 cells assessed as inhibition of cell viability measured after 72 hrs by fluorescence based assay; type: functional; method in brief: as §2
NCI-H1299 [13] = test: Antiproliferative against human NCI-H1299 cells assessed as inhibition of cell viability measured after 72 hrs by fluorescence based assay; type: functional; method in brief: as §2
HCC827 [14] = test: Antiproliferative against human HCC827 cells assessed as inhibition of cell viability measured after 72 hrs by fluorescence based assay; type: functional; method in brief: as §2
A549 [15] = test: Antiproliferative against human A549 cells assessed as inhibition of cell viability at 1 uM measured after 72 hrs by fluorescence based assay; type: functional; method in brief: as §2
A549 [16] = test: Inhibition of colony formation in human A549 cells assessed as colony number measured after 5 days by crystal violet staining method; type: functional, cell-based; conditions: dose 1-10 µM, time 5.0 day, DDE = dose-dependent effect
Method in brief: (§3)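 Seeded at 1000 cells/well in RPMI-1640 with 10% FBS and incubated overnight. Exposed to compound or DMSO for 5 days. Fixed in 4% paraformaldehyde for 20 min, then stained with 0.5% crystal violet for 20 min. Colonies imaged, dissolved in acetic acid, and absorbance read at 590 nm. Values relative to DMSO wells. Three experiments, mean ± SD.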

NCI-H1650 [17] = test: Inhibition of colony formation in human NCI-H1650 cells assessed as colony number measured after 5 days by crystal violet staining method; type: functional, cell-based; conditions: dose 1-10 µM, time 5.0 day, DDE = dose-dependent effect; method in brief: as §3
NCI-H1299 [18] = test: Inhibition of colony formation in human NCI-H1299 cells assessed as colony number measured after 5 days by crystal violet staining method; type: functional, cell-based; conditions: dose 1-10 µM, time 5.0 day, DDE = dose-dependent effect; method in brief: as §3
HCC827 [19] = test: Inhibition of colony formation in human HCC827 cells assessed as colony number measured after 5 days by crystal violet staining method; type: functional, cell-based; conditions: dose 1-10 µM, time 5.0 day, DDE = dose-dependent effect; method in brief: as §3
A549 [20] = test: Inhibition of colony formation in human A549 cells assessed as colony size measured after 5 days by crystal violet staining method; type: functional, cell-based; conditions: dose 1-10 µM, time 5.0 day, DDE = dose-dependent effect; method in brief: as §3
NCI-H1650 [21] = test: Inhibition of colony formation in human NCI-H1650 cells assessed as colony size measured after 5 days by crystal violet staining method; type: functional, cell-based; conditions: dose 1-10 µM, time 5.0 day, DDE = dose-dependent effect; method in brief: as §3
NCI-H1299 [22] = test: Inhibition of colony formation in human NCI-H1299 cells assessed as colony size measured after 5 days by crystal violet staining method; type: functional, cell-based; conditions: dose 1-10 µM, time 5.0 day, DDE = dose-dependent effect; method in brief: as §3
HCC827 [23] = test: Inhibition of colony formation in human HCC827 cells assessed as colony size measured after 5 days by crystal violet staining method; type: functional, cell-based; conditions: dose 1-10 µM, time 5.0 day, DDE = dose-dependent effect; method in brief: as §3
A549 [24] = test: Inhibition of colony formation in human A549 cells at 10 uM measured after 5 days by crystal violet staining method; type: functional; conditions: A549, 120 h, time 5 day; method in brief: as §3
NCI-H1650 [25] = test: Inhibition of colony formation in human NCI-H1650 cells at 10 uM measured after 5 days by crystal violet staining method; type: functional; conditions: NCI-H1650, 120 h, time 5 day; method in brief: as §3
NCI-H1299 [26] = test: Inhibition of colony formation in human NCI-H1299 cells at 10 uM measured after 5 days by crystal violet staining method; type: functional; conditions: NCI-H1299, 120 h, time 5 day; method in brief: as §3
HCC827 [27] = test: Inhibition of colony formation in human HCC827 cells at 10 uM measured after 5 days by crystal violet staining method; type: functional; conditions: HCC827, 120 h, time 5 day; method in brief: as §3

Compound: Cc1c(-c2ccc(F)cc2)sc2nc(Cc3ccccc3)[nH]c(=O)c12
- IC50 [1]: 17 µM

Compound: CCCCNC(=O)c1c(N)sc(-c2ccc(Cl)cc2)c1CCCC
- IC50 [1]: 15 µM

Compound: Cc1c(-c2ccc(Cl)cc2Cl)sc2[nH]c(=O)n(Cc3ccccc3)c(=O)c12
- IC50 [1]: 3.5 µM

Compound: Cc1c(-c2ccc(Cl)cc2)sc2[nH]c(=O)n(-c3ccccc3)c(=O)c12
- IC50 [1]: 19 µM

Compound: O=C(O)c1cccc(-c2cc(C(=O)O)ncc2C(=O)O)c1
- IC50 [3]: 27 µM
- IC50 [1]: 47 µM

Compound: Cc1c(-c2ccccc2)sc2[nH]c(=O)n(Cc3ccccc3)c(=O)c12
- IC50 [1]: 7.6 µM

Compound: CCCCNC(=O)c1cc(-c2ccc(Cl)cc2)sc1N
- IC50 [1]: 15 µM

Compound: Cc1c(-c2cccc(C(F)(F)F)c2)sc2[nH]c(=O)n(Cc3cccc4ccccc34)c(=O)c12
- IC50 [1]: 0.81 µM

Compound: CCCCn1c(=O)[nH]c2sc(-c3ccccc3)cc2c1=O
- IC50 [1]: 16 µM

Compound: COc1cccc(Cc2nc3sc(-c4ccc(Cl)cc4)c(C)c3c(=O)[nH]2)c1
- IC50 [1]: 4.3 µM

Compound: O=c1[nH]c2scc(-c3ccc(Cl)cc3)c2c(=O)n1Cc1ccccc1
- IC50 [1]: 27 µM

Compound: 4-hydroxylphenylpyruvate
- kcat (Homo sapiens [4]): 13 s⁻¹
- Km (Homo sapiens [5]): 3.62 mM
- kcat/Km (Homo sapiens [6]): 0.37 10^4/M/s

Compound: Nc1sc(-c2ccc(Cl)cc2)cc1C(=O)NCCc1ccccc1
- IC50 [1]: 84 µM

Compound: Cc1c(-c2ccc(Cl)cc2)sc2nc(Cc3ccccc3)[nH]c(=O)c12
- IC50 [1]: 15 µM

Compound: Cc1c(-c2cccc(C(F)(F)F)c2)sc(N)c1C(=O)N[C@@H](C)c1cccc2ccccc12
- IC50 [1]: 7.9 µM

Compound: Cc1c(-c2ccc(Cl)c(Cl)c2)sc2[nH]c(=O)n(Cc3ccccc3)c(=O)c12
- IC50 [1]: 1.9 µM

Compound: Ic1cc(-c2ccccc2)ncn1
- IC50 [7]: > 100 µM

Compound: CCCCNC(=O)c1cc(-c2ccccc2)sc1NC(=O)CCC
- IC50 [1]: 39 µM

Compound: Cc1c(-c2cccc(C(F)(F)F)c2)sc2[nH]c(=O)n(Cc3ccccc3)c(=O)c12
- IC50 [1]: 1.7 µM

Compound: 4-methoxyphenylpyruvate
- kcat (Homo sapiens [4]): 28 s⁻¹
- Km (Homo sapiens [5]): 6.7 mM
- kcat/Km (Homo sapiens [6]): 0.43 10^4/M/s

Compound: Cc1c(-c2ccccc2)sc2[nH]c(=O)n(-c3ccccc3)c(=O)c12
- IC50 [1]: > 100 µM

Compound: phenylpyruvate
- kcat (Homo sapiens [4]): 132 s⁻¹
- Km (Homo sapiens [5]): 2.4 mM
- kcat/Km (Homo sapiens [6]): 5.5 10^4/M/s

Compound: CCOCCNC(=O)c1cc(-c2ccc(Cl)cc2)sc1N
- IC50 [1]: > 100 µM

Compound: Cc1c(-c2ccc(Cl)cc2)sc2[nH]c(=O)n(Cc3ccccc3)c(=O)c12
- IC50 [1]: 5.1 µM

Further lines, with some results ahead:

- IC50 [1]: 17 µM
Compound: Cc1c(-c2ccc(Cl)cc2)sc2nc(CCl)[nH]c(=O)c12

- IC50 [1]: 36 µM
Compound: O=c1[nH]c2scc(-c3ccccc3)c2c(=O)n1Cc1ccccc1

- IC50 [1]: 4.8 µM
Compound: Cc1c(-c2ccc(Cl)cc2)sc2[nH]c(=O)n(Cc3ccc(C(F)(F)F)cc3)c(=O)c12

- IC50 [1]: 2.5 µM
- solubility [2]: 15 µg/mL (≈ 31.2 µM)
Compound: Cc1c(-c2cccc(C(F)(F)F)c2)sc2[nH]c(=O)n([C@@H](C)c3cccc4ccccc34)c(=O)c12

- IC50 [1]: 13 µM
Compound: CCCCCCCCNC(=O)c1cc(-c2ccccc2)sc1N

- IC50 [1]: 7.2 µM
Compound: CCCCNC(=O)c1cc(-c2ccc(Br)cc2)sc1N

- IC50 [1]: 2.6 µM
Compound: Cc1c(-c2cccc(C(F)(F)F)c2)sc(N)c1C(=O)NCc1cccc2ccccc12

- IC50 [1]: 4.2 µM
Compound: Cc1c(-c2cccc(C(F)(F)F)c2)sc(N)c1C(=O)N[C@H](C)c1cccc2ccccc12

- IC50 [1]: 15 µM
Compound: C=CCn1c(=O)[nH]c2sc(-c3ccc(Cl)cc3)cc2c1=O

- IC50 [1]: 41 µM
Compound: CCCCNC(=O)c1cc(-c2ccccc2)sc1NC(C)=O

- kcat (Homo sapiens [4]): 68 s⁻¹
- Km (Homo sapiens [5]): 2.17 mM
- kcat/Km (Homo sapiens [6]): 3.2 10^4/M/s
Compound: 4-chlorophenylpyruvate

- IC50 [1]: 4.6 µM
Compound: Cc1c(-c2ccc3c(c2)OCO3)sc2[nH]c(=O)n(Cc3ccccc3)c(=O)c12

- IC50 [1]: 36 µM
Compound: Nc1sc(-c2ccc(Cl)cc2)cc1C(=O)NCCc1ccc(Cl)cc1

- IC50 [1]: 168 µM
Compound: Nc1sc(-c2ccccc2)cc1C(=O)NCC1CCOC1 (centres undefined)

- IC50 [1]: 1 µM
- solubility [2]: 16 µg/mL (≈ 33.3 µM)
- deltaTm (Homo sapiens [10]): Dde
- IC50 (A549 [11]; A549, 72 h): 3 µM
- IC50 (NCI-H1650 [12]; NCI-H1650, 72 h): 5.3 µM
- IC50 (NCI-H1299 [13]; NCI-H1299, 72 h): 7.6 µM
- IC50 (HCC827 [14]; HCC827, 72 h): 5.2 µM
Compound: Cc1c(-c2cccc(C(F)(F)F)c2)sc2[nH]c(=O)n([C@H](C)c3cccc4ccccc34)c(=O)c12
- inhibition (A549 [8]): Dde
- Activity (A549 [9]): Dde
- Activity (A549 [11]; DDE = dose-dependent effect): Dde
- Activity (NCI-H1650 [12]; DDE = dose-dependent effect): Dde
- Activity (NCI-H1299 [13]; DDE = dose-dependent effect): Dde
- Activity (HCC827 [14]; DDE = dose-dependent effect): Dde
- Activity (A549 [15]): Active
- inhibition (A549 [16]): Dde
- inhibition (NCI-H1650 [17]): Dde
- inhibition (NCI-H1299 [18]): Dde
- inhibition (HCC827 [19]): Dde
- inhibition (A549 [20]): Dde
- inhibition (NCI-H1650 [21]): Dde
- inhibition (NCI-H1299 [22]): Dde
- inhibition (HCC827 [23]): Dde
- inhibition at 10 µM (A549 [24]): 90%
- inhibition at 10 µM (NCI-H1650 [25]): 90%
- inhibition at 10 µM (NCI-H1299 [26]): 90%
- inhibition at 10 µM (HCC827 [27]): 90%
